How the values were obtained:
[1] = Cytotoxicity against mouse J774.A1 cells assessed as cell survival at 0.1 uM measured after 96 hrs by SYBR Green II dye based analysis relative to control; type: toxicity; conditions: read-out: Survival
Procedure, shortened: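 Uninfected J774A.1 mouse macrophages were plated at 1 × 10⁴ cells/well in DMEM with 10% heat-inactivated FBS and left 3 h at 37 °C to reattach. Compounds were added from DMSO, and analogues were screened at 0.1 μM. After 96 h at 37 °C in 5% CO₂, medium was removed. SYBR Green II (1:1000 in 1% Triton/PBS) was added for 1 h in the dark at room temperature, and fluorescence was read at Ex 485/Em 535 as a DNA-content measure of viability.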

[2] = system: Leishmania mexicana; assay: Antileishmanial activity against Leishmania mexicana MNYC/BZ/62/M379 amastigotes expressing red-shifted firefly luciferase from integrated ribosomal (28S) RNA locus infected in mouse J774.A1 cells assessed as parasite survival at 0.1 uM measured after 96 hrs by luminescence based analysis relative to control; type: functional; conditions: MNYC/BZ/62/M379, J774.A1
[3] = Cytotoxicity against mouse J774.A1 cells assessed as reduction in cell survival measured after 96 hrs by SYBR Green II dye based analysis; type: toxicity
Procedure, shortened: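 Uninfected J774A.1 macrophages, 1 × 10⁴ cells/well in DMEM/10% HI-FBS, reattached 3 h, then exposed to compounds for 96 h. DNA content read after lysis with SYBR Green II (1:1000 in 1% Triton/PBS), 1 h dark at room temperature, fluorescence Ex 485/Em 535.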

[4] = system: Leishmania mexicana; assay: Antileishmanial activity against Leishmania mexicana MNYC/BZ/62/M379 amastigotes expressing red-shifted firefly luciferase from integrated ribosomal (28S) RNA locus infected in mouse J774.A1 cells assessed as reduction in parasite survival measured after 96 hrs by luminescence based analysis; type: functional, organism-based; conditions: MNYC/BZ/62/M379, J774.A1, 96 h
Procedure, shortened: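 J774A.1 macrophages infected with stationary-phase luciferase-expressing promastigotes at 10:1 parasites:macrophage, overnight at 37 °C, 5% CO₂. Non-internalized parasites washed off and 1 × 10⁴ cells/well replated in MEM/10% HI-FBS. Compounds in DMSO added as serial 3-fold dilutions (typically 10 μM–1 nM) for 96 h. Luciferase luminescence read; EC50 from log-transformed sigmoidal variable-slope fit. Mean ± SD of ≥2 independent experiments.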

[5] = Therapeutic index, ratio of EC50 for mouse J774.A1 cells to EC50 for antileishmanial activity against Leishmania mexicana MNYC/BZ/62/M379 amastigotes expressing red-shifted firefly luciferase from integrated ribosomal (28S) RNA locus infected in mouse J774.A1 cells; type: toxicity, cell-based; conditions: read-out: TI

Row | Compound | viability at 96 h, 0.1 µM [1] [%] | survival at 0.1 µM [2] [%] | EC50 at 96 h [3] [µM] | EC50 [4] [µM] | selectivity ratio [5]
1 | CC1=C/C(=C/NC2CCCCCCC2)N=C1c1ccc[nH]1 | 150 | 48.6 |  |  | 
2 | Clc1ccc(N/C=C2\N=C(c3ccc[nH]3)C3=C2CCCC3)cc1 | 67.2 | 103 |  |  | 
3 | CCC1=C/C(=C/NC2CCCCCC2)N=C1c1ccc[nH]1 | 32.2 | 33.9 |  |  | 
4 | FC(F)(F)Oc1ccc(OC2=CC(c3ccc[nH]3)=N/C2=C\N[C@H]2CC[C@H](C(F)(F)F)CC2)cc1 | 108 | 33.2 | 0.852 | 0.0887 | 9.6
5 | CC1=C(C)/C(=C/NC23CC4CC(CC(C4)C2)C3)N=C1c1[nH]c(C)cc1C | 93.2 | 12.5 | 0.667 | 0.0465 | 14
6 | COC1=CC(c2ccc[nH]2)=N/C1=C\Nc1ccc(Cl)cc1 | 95.4 | 9.85 | > 1 | 0.047 | > 21
7 | FC(F)(F)Oc1ccc(OC2=CC(c3ccc[nH]3)=N/C2=C\NC2CCCCCCC2)cc1 | 92.9 | 37.6 | 0.982 | 0.099 | 9.9
8 | CC1=C(C)/C(=C/Nc2ccc(OC(F)(F)F)cc2)N=C1c1ccc[nH]1 | 77.2 | 102 |  |  | 
9 | CC1=C(C)/C(=C/Nc2ccc(C)cc2)N=C1c1ccc[nH]1 | 54.2 | 74 |  |  | 
10 | C[C@H]1CC[C@H](N/C=C2\N=C(c3ccc[nH]3)C=C2c2ccc(OC(F)(F)F)cc2)CC1 | 116 | 81.6 |  |  | 
11 | CCCCCCCCCCCN/C=C1\N=C(c2ccc[nH]2)C=C1Oc1ccc(OC(F)(F)F)cc1 | 96.7 | 58 |  |  | 
12 | CCC1=C(CC)/C(=C/NC2CCCCCCC2)N=C1c1ccc[nH]1 | 29.5 | 17 |  |  | 
13 | Fc1cc(F)cc(OC2=CC(c3ccc[nH]3)=N/C2=C\NC2CCCCCC2)c1 | 65.8 | 87.2 |  |  | 
14 | FC(F)(F)Oc1ccc(N/C=C2\N=C(c3ccc[nH]3)C3=C2CCCC3)cc1 | 92.7 | 84.9 |  |  | 
15 | CC1=C(C)/C(=C/Nc2ccc(Oc3ccc(C)cc3)cc2)N=C1c1ccc[nH]1 | 66.2 | 111 |  |  | 
16 | CC1=C(C)/C(=C/NC2CCCCCC2)N=C1c1[nH]c(C)cc1C | 56.8 | 43.8 |  | 0.182 | 
17 | C[C@H]1CC[C@H](N/C=C2\N=C(c3ccc[nH]3)C=C2Oc2cc(F)cc(F)c2)CC1 | 55.3 | 96.2 |  |  | 
18 | FC(F)(F)Oc1ccc(C2=CC(c3ccc[nH]3)=N/C2=C\NC2CCCCCC2)cc1 | 95.8 | 77.9 |  |  | 
19 | CC1=C(C)/C(=C/Nc2ccc(Cl)cc2)N=C1c1ccc[nH]1 | 88.1 | 92.2 |  |  | 
20 | C(/NC1CCCCCCC1)=C1/N=C(c2ccc[nH]2)C2=C1CCCC2 | 75.8 | 33.4 |  |  | 
21 | CC1=C/C(=C/NC2CCCCCC2)N=C1c1ccc[nH]1 | 127 | 89 |  |  | 
22 | COC1=CC(c2ccc[nH]2)=N/C1=C\Nc1ccccc1OC(F)(F)F | 81 | 69.9 |  |  | 
23 | CCC1=C(CC)/C(=C/NC2CCCCCC2)N=C1c1ccc[nH]1 | 26.7 | 27.5 |  |  | 
24 | CCC1=C/C(=C/NC2CCCCCCC2)N=C1c1ccc[nH]1 | 35.8 | 34.6 |  |  | 
25 | COc1ccc(Oc2ccc(N/C=C3\N=C(c4ccc[nH]4)C(C)=C3C)cc2)cc1 | 65.9 | 108 |  |  | 
26 | C[C@H]1CC[C@@H](N/C=C2\N=C(c3ccc[nH]3)C=C2Oc2ccc(OC(F)(F)F)cc2)CC1 | 112 | 79.9 |  |  | 

From ChEMBL document CHEMBL5506039, “Discovery and Optimization of Tambjamines as a Novel Class of Antileishmanial Agents” (J Med Chem, 2024)
